A number with no mark means an inactive call. Results filed as inconclusive are left out. Calls of active or inactive are those of the source.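 How the source made its calls, unless noted: active means inhibition over a set limit, the all-compound mean plus 3 SD, in both replicate runs; inconclusive means over that limit in just one replicate run; inactive means at or under that limit in both runs.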
Key:
[1] = OD615 S. cerevisiae growth inhibition, permissive medium, pilot counter-assay, permissive growth control for S. cerevisiae lifespan shortening project (AID 705;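 active means growth inhibition above 25% in both replicates, a cutoff set 3 SD above the mean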); settings: OD615, 24 h, at 10 µM, stronger effect = higher value
Outline: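 System: Engineered DeaD yeast | Buffer or medium: SC raffinose/galactose permissive medium | Doses: 10 µM single dose, 0.25% DMSO | Times: 24 h exposure, 30 °C | Measured by: OD615 turbidity read | Read-out: Yeast growth inhibition indicated by reduced 24 h OD615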

[2] = Restrictive medium S. cerevisiae growth inhibition, OD615, pilot screen of yeast lifespan reduction project, restrictive growth control (AID 706;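 active means growth inhibition above a set limit, 3 SD over mean compound inhibition, in both replicates, cut at about 43% in these data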;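 further: modified DeaD lifespan yeast strain shifted to restrictive glucose medium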); settings: OD615, 48 h, at 10 µM, stronger effect = higher value
Outline: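 Assay system: engineered S. cerevisiae DeaD strain; Buffer or medium: CSMM-D glucose medium; Dosing: 10 µM compound, 0.25% DMSO; Times: cell pre-growth 4 h, compound exposure 48 h, 30 °C; Detection: absorbance (optical density) measured at 615 nm.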

[3] = viability gain of MRP-1-high H69AR cells under doxorubicin, pilot screen, MRP-1 activator project, CellTiter-Glo, duplicate (AID 807;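 active means viability increase at or above a cutoff of the median across tested compounds plus 3 SD, cut at about 8.5% in these data, passing the limit was not always enough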;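 further: compound pretreatment 18-22 h then 72 h combined with doxorubicin; 0% = doxorubicin alone and 100% = vehicle without doxorubicin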); settings: H69AR viability with doxorubicin, CellTiter-Glo luminescence; at 10 µM; stronger effect = higher value
[4] = growth suppression of PTEN-deleted HCT116, pilot screen, cell-based, HCT116 clonal line, CellTiter-Glo (AID 824;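 active means viability at or below 27.92% in each of two runs, the all-compound median minus 4 SD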;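 further: 0% = 20 µM Hyamine control and 100% = vehicle cell control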); settings: 60 h, at 10 µM, stronger effect = lower value
[5] = inhibitors of the yeast RAM network, pilot screen, dse1pr::URA3 reporter, 5-FOA selection (AID 869);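 further: 0% = DMSO wells with no growth and 100% = 10 µM 1-NA-PP1 with full growth; RAM network block rescues cells from 5-FOA so hits raise OD615 growth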; settings: S. cerevisiae dse1pr::URA3 5-FOA growth, OD615, 2 d; at 10 µM; stronger effect = higher value; strain carries analog-sensitive mutant Cbk1 kinase
[6] = RAM signaling pathway blockade in yeast – S. cerevisiae, Pdr1DBD-CYC8 efflux-inhibited sensitized strain, primary screen (AID 1298;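 active means RAM network inhibition above 8.4% in each of two replicates, 3 SD over the compound average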;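 further: 0% = DMSO untreated cells without growth and 100% = 10 µM 1-NA-PP1 full growth; higher means more yeast growth rescued from 5-FOA killing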); settings: S. cerevisiae cbk1-as DSE1-URA3 strain, 5-FOA growth OD615, 2 d; at 50 µM; stronger effect = higher value

SMILES | growth inhibition [1] | growth inhibition [2] | viability increase [3] | viability [4] | inhibition [5] | RAM network inhibition [6]
COc1ccc(CCNS(=O)(=O)c2ccc3c(c2)OCCO3)cc1OC | -9.32% | -3.31% | -1.53% | 89.9% | 3.12% | 1.02%
COc1ccccc1N1CCN(CC(O)COc2ccc3c(C)cc(=O)oc3c2)CC1 (stereo unspecified) | -3.12% | -9.43% | -2.57% | 92.3% | 1.95% | 2.88%
Cc1cc(S(=O)(=O)N2CCN(Cc3ccc4c(c3)OCO4)CC2)cc(C)c1N1CCCC1=O | -10.6% | -19.3% | -3.13% | 53.6% | -0.21% | 0.73%
Cc1nc2nc(SCC(=O)N3CCOCC3)nn2c(C)c1Cc1ccccc1 | -0.01% | 1.59% | -3.4% | 95.5% | 1.7% | 0.77%
Cc1ccc(N(CC(=O)Nc2ccc(S(=O)(=O)N3CCOCC3)cc2)S(C)(=O)=O)cc1C | -6.29% | -5.42% | -4.96% | 84.2% | 0.84% | 2.67%
COc1cc2c(cc1NC(C)=O)CCCC2 | -5.3% | -0.3% | -4.13% | 100% | 1.28% | 1.23%
O=C1c2ccccc2C(=O)N1CSc1nnnn1-c1ccccc1 | -1.45% | 31.4% | -2.14% | 104% | 2.01% | 6.61%
Cc1cc(OCCCCCNCCO)ccc1Cl | -5.31% | -3.71% | -4.62% | 78% | 2.05% | 1.6%
CCOC(=O)N1CCN(C(=O)c2oc3ccc(S(=O)(=O)N4CC(C)CC(C)C4)cc3c2C)CC1 (stereo unspecified) | -2.93% | 2.18% | -6.37% | 42.5% | 1.43% | 4.64%
COC(=O)C1=C(C)N(c2ccc(F)cc2)C(=O)C1 | -6.78% | -12.3% | -2.11% | 93.6% | 1.19% | -0.26%
COc1ccc(OC)c2c(C)cc(N3CCCN(C)CC3)nc12 | 3.26% | -3.9% | -4.81% | 85.9% | 0.015% | 0%
CCOC(=O)N1CCN(C(=O)c2ccc(CN(c3ccc(C)c(C)c3)S(C)(=O)=O)cc2)CC1 | -11.1% | -1.85% | -2.96% | 99.4% | 0.115% | 5.73%
CCOC(=O)N1CCN(S(=O)(=O)c2cc(Br)cc3c2N(C(=O)C2CC2)CC3)CC1 | -3.63% | 7.68% | -1.65% | 99.5% | 0.715% | 5.87%
Cc1ccc(-c2nc(-c3ccccn3)no2)cc1 | 1.26% | 10.2% | -5.02% | 24.4% (active) | -0.485% | 1.82%
O=C(Nc1ccc(Cl)cc1)N(Cc1cccs1)Cc1cccs1 | -13.9% | -21.5% | -0.55% | 64.9% | 2.13% | 8.73%
COc1ccc(CNC(=O)CSc2nnnn2-c2ccc(O)cc2)cc1 | -0.35% | -9.08% | -4.35% | 98.6% | 2.5% | 3.74%
CCCOC(=O)c1ccc(OCC(O)Cn2c(C)nc3ccccc32)cc1 (stereo unspecified) | -11.1% | -3.87% | -1.73% | 57.2% | 0.99% | 6.95%
O=C(NC1(C(F)(F)F)Oc2ccccc2O1)N1CCCC1 | -3.63% | -7.95% | -6.12% | 81.3% | 0.56% | 1.58%
CCOc1ccccc1N(CC(=O)Nc1ccc2c(c1)OCO2)S(C)(=O)=O | -8.59% | -22.3% | -0.96% | 100% | 1.7% | -0.87%
CS(=O)(=O)N(CC(=O)NCc1ccncc1)c1cc(Cl)cc(Cl)c1 | -7.62% | -10.8% | -2.29% | 105% | 1.33% | 0.15%
CCOC(=O)N1CCN(C(=O)CN(c2ccc(Cl)c(C(F)(F)F)c2)S(C)(=O)=O)CC1 | -5.69% | -17.2% | -4.27% | 90.3% | -0.06% | 3.68%

SMILES | growth inhibition [1] | growth inhibition [2] | viability increase [3] | viability [4] | inhibition [5] | RAM network inhibition [6]
Cc1ccc(S(=O)(=O)N(CC(=O)N2CCOCC2)C2CCCCC2)cc1 | -7.12% | -1.69% | -2.71% | 103% | 1.29% | 1.99%
COc1ccc(CCNC(=O)c2oc3ccc(S(=O)(=O)N4CCOCC4)cc3c2C)cc1OC | -0.835% | -1.39% | -4.32% | 78.8% | 1.17% | 3.69%
COc1cc(NC(=O)COc2ccc(-n3cnnn3)cc2)c(OC)cc1Cl | -3.27% | -5.83% | -5.31% | 46.9% | 2.55% | 2.93%
CC(c1ccccc1F)n1cc(C(=O)NCCc2ccco2)nn1 (stereo unspecified) | -12.9% | -9.79% | -4.02% | 76.3% | 0.72% | 0.46%
CCN(CC)C(=O)c1cn(C)c(=O)c2cc(OC)c(OC)cc12 | -12.1% | -8.38% | -4.4% | 98.8% | 0.515% | -1.59%
COc1ccc(NC2CS(=O)(=O)CC2NCc2ccco2)cc1 (stereo unspecified) | 3.62% | -15.4% | -4.04% | 96.2% | 1.94% | 4.2%
CCC(C)C1C(C#N)=C(N)Oc2n[nH]c(C)c21 (stereo unspecified) | -0.17% | 7.77% | -7.71% | 62.9% | 0.79% | 6.1%
c1ccc(-n2nnnc2-n2ccnc2)cc1 | 3.38% | 1.55% | -0.62% | 109% | 0.76% | 0.92%
CCOC(=O)c1c(NC(=O)OC)sc(C(=O)N(CC)CC)c1C | -14.6% | -12.4% | -1.31% | 93% | 1.47% | 1.79%
CC(C)(Oc1ccc(Cl)cc1)C(=O)Nc1ncccn1 | -5.31% | -3.56% | -2.32% | 101% | 1.61% | 2.05%
COc1cc(C(=O)NCc2ccc3c(c2)OCO3)ccc1OCc1c(C)noc1C | 2.15% | -2.32% | -1.5% | 95.1% | 2.5% | 3.79%
O=C(Nc1cccnc1)c1ccc(CN2CCc3ccccc3C2)cc1 | -3.88% | -5.93% | -2.11% | 93.3% | 2.54% | 2.06%
CCOC(=O)c1c(O)c2c(n(Cc3ccco3)c1=O)CCCC2 | -8.59% | 4.38% | -0.86% | 102% | -0.075% | -1.18%
O=C1C(=O)N(CCCn2ccnc2)C(c2cccnc2)/C1=C(/O)c1ccc(Br)cc1 (stereo unspecified) | -7.97% | 7.01% | -0.15% | 104% | 1.9% | 4%
CC(=O)N1CCN(S(=O)(=O)c2ccc(C)cc2)C1c1ccc(N(C)C)cc1 (stereo unspecified) | 4.58% | 1.53% | -2.16% | 97.1% | 1.61% | 4.14%
O=C(NCC1CCCO1)C1CCCCN1S(=O)(=O)c1ccc(F)cc1 (stereo unspecified) | -2.19% | -9.73% | -2.13% | 102% | 0.075% | 1.44%
COc1ccccc1CNC(=O)CCS(=O)(=O)c1cccs1 | -15.9% | -3.45% | -3.06% | 103% | 1.43% | 0.82%
CCOC(=O)C1CCN(C(=O)c2oc3ccc(S(=O)(=O)N4CC(C)CC(C)C4)cc3c2C)CC1 (stereo unspecified) | 1.57% | -4.64% | -6.15% | 52.7% | -1.02% | 5.32%
C=C(C)Cn1c(CCCNC(=O)CC)nc2ccccc21 | -5.08% | 14.8% | -1.27% | 96% | 1.54% | -0.92%
CCCCNC(=O)NS(=O)(=O)c1ccc(NS(=O)(=O)c2ccccc2)cc1 | -10.8% | -7.74% | -0.52% | 98.4% | 2.14% | 4.35%
